# Results: ChEMBL document CHEMBL2046299, “Construction and functionalization of fused pyridine ring leading to novel compounds as potential antitubercular agents” (Bioorg Med Chem Lett, 2012)
# Tested on: Vero
# Assay: (§1) Cytotoxicity against african green monkey Vero cells after 72 hrs by MTS assay
# Format: cell-based, Chlorocebus sabaeus
# Conditions: Chlorocebus sabaeus, Vero, 72 h
row,Structure (SMILES),IC50 [µg/mL]
1,CCOC(=O)c1cc(Cl)[n+]([O-])c2ccc(C)cc12,< 8

# Tested on: not listed separately
# Assay: as §1
# Format: cell-based, Chlorocebus sabaeus
# Conditions: chlorocebus sabaeus, Vero cells; read-out: INH
row,Structure (SMILES),cytotoxicity at 72 h [%]
1,CCOC(=O)c1cc(Cl)[n+]([O-])c2ccc(C)cc12,96

# Tested on: Mycobacterium tuberculosis
# Assay: Antitubercular activity against non-replicating Mycobacterium tuberculosis assessed as minimum concentration required to inhibit 90% growth after 10 days under anaerobic condition by luciferase-based low-oxygen recovery assay
# Format: functional
# Conditions: not given
# Method in brief: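 Non-replicating M. tuberculosis, low-oxygen recovery assay with luciferase read-out, run on compounds selected from the MABA screen. MIC taken as the lowest concentration inhibiting recovery of luciferase signal by ≥90% relative to bacteria-only controls. Rifampicin, isoniazid and moxifloxacin served as references.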
row,Structure (SMILES),inhibition (INH) [%]
1,NNC(=O)c1ccncc1 [ISONIAZID],84

# Same assay, conditions: Mycobacterium tuberculosis, 240 h
row,Structure (SMILES),MIC90 [µg/mL]
1,CCOC(=O)c1cc(Cl)[n+]([O-])c2ccc(C)cc12,3.65
2,CCOC(=O)c1cc(Cl)[n+]([O-])c2ccccc12,7.3
3,CCOC(=O)c1cc(Cl)[n+]([O-])c2ccc(F)cc12,13.1
4,NNC(=O)c1ccncc1 [ISONIAZID],> 128
5,COc1c(N2C[C@@H]3CCCN[C@@H]3C2)c(F)cc2c(=O)c(C(=O)O)cn(C3CC3)c12 [MOXIFLOXACIN],15.9

# Tested on: Mycobacterium tuberculosis
# Assay: Antitubercular activity against Mycobacterium tuberculosis H37Rv ATCC 27294 assessed as minimum concentration required to inhibit 90% growth after 1 week by fluorescence-based microplate Alamar Blue assay
# Format: functional
# Conditions: H37Rv ATCC 27294, 168 h
# Method in brief: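 M. tuberculosis H37Rv, MABA with fluorescence read-out. MIC taken as the lowest concentration cutting fluorescence by 90% relative to bacteria-only controls. Rifampicin, isoniazid and moxifloxacin served as reference compounds.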
row,Structure (SMILES),MIC90 [µg/mL]
1,CCOC(=O)c1cc(Cl)[n+]([O-])c2ccc(C)cc12,4.33
2,CCOC(=O)c1cc(Cl)[n+]([O-])c2ccccc12,9.2
3,CCOC(=O)c1cc(Cl)[n+]([O-])c2ccc(F)cc12,10.9
4,O=C(O)c1cc(O)n(O)c(=O)c1,> 100
5,Cc1cc(C(=O)O)cc(=O)[nH]1,> 50
6,O=C(O)c1cc(=O)[nH]c2c1CCC2,> 50
7,O=C(O)c1cc(=O)[nH]c2c1CCCC2,> 50
8,O=C(O)c1cc(=O)[nH]c2c1CCCCCC2,> 50
9,COC(=O)c1cc(C)[n+]([O-])c(Cl)c1,> 100
10,COC(=O)c1cc(Cl)[n+]([O-])c2c1CCC2,> 100
11,COC(=O)c1cc(Cl)[n+]([O-])c2c1CCCC2,> 100
12,COC(=O)c1cc(Cl)[n+]([O-])c2c1CCCCCC2,> 50
13,COC(=O)c1cc(C)n(O)c(=O)c1,> 100
14,CCOc1cc(C(=O)O)c2c([n+]1[O-])CCC2,> 100
15,CCOc1cc(C(=O)O)c2c([n+]1[O-])CCCC2,> 100
16,Cc1cc(C(=O)O)cc(=O)n1O,> 50
17,O=C(O)c1cc(=O)n(O)c2c1CCC2,> 100
18,O=C(O)c1cc(=O)n(O)c2c1CCCC2,> 100
19,CCOc1cc(C(=O)O)cc(OCC)[n+]1[O-],> 100
20,O=C(O)c1cc(O)nc2ccccc12,> 50
21,Cc1ccc2[nH]c(=O)cc(C(=O)O)c2c1,> 50
22,O=C(O)c1cc(=O)[nH]c2ccc(F)cc12,> 50
23,O=C(O)c1cc(=O)[nH]c2ccc([N+](=O)[O-])cc12,> 50

row,Structure (SMILES),MIC90 [µg/mL]
1,O=C(O)c1cc(=O)n(O)c2ccccc12,> 100
2,Cc1ccc2c(c1)c(C(=O)O)cc(=O)n2O,> 100
3,O=C(O)c1cc(=O)n(O)c2ccc(F)cc12,> 100
4,Cc1cc(C(=O)O)cc(Cl)[n+]1[O-],> 100
5,O=C(O)c1cc(Cl)[n+]([O-])c2c1CCC2,> 50
6,O=C(O)c1cc(Cl)[n+]([O-])c2c1CCCC2,> 100
7,O=C(O)c1cc(Cl)[n+]([O-])c2c1CCCCCC2,> 100
8,O=C(O)c1cc(Cl)[n+]([O-])c2ccccc12,> 100
9,Cc1ccc2c(c1)c(C(=O)O)cc(Cl)[n+]2[O-],> 100
10,O=C(O)c1cc(Cl)[n+]([O-])c2ccc(F)cc12,> 100
11,NNC(=O)c1cc(=O)[nH]c2c1CCCC2,> 100
12,NNC(=O)c1cc(=O)[nH]c2c1CCC2,> 100
13,NNC(=O)c1cc(=O)[nH]c2ccccc12,> 100
14,Cc1ccc2[nH]c(=O)cc(C(=O)NN)c2c1,> 100
15,NNC(=O)c1cc(=O)[nH]c2ccc(F)cc12,> 100
16,NNC(=O)c1cc(=O)[nH]c2ccc([N+](=O)[O-])cc12,> 100
17,CCCn1c(=O)[nH]c(=O)c2c(C(=O)O)cc(=O)[nH]c21,> 100
18,CCCn1c(=O)[nH]c(=O)c2c(C(=O)O)cc(Cl)nc21,91.7
19,O=C(O)c1cc(O)nc(O)c1 [CITRAZINIC ACID],> 50
20,NNC(=O)c1ccncc1 [ISONIAZID],0.33
21,COc1c(N2C[C@@H]3CCCN[C@@H]3C2)c(F)cc2c(=O)c(C(=O)O)cn(C3CC3)c12 [MOXIFLOXACIN],0.39
22,CO[C@H]1/C=C/O[C@@]2(C)Oc3c(C)c(O)c4c(O)c(c(/C=N/N5CCN(C)CC5)c(O)c4c3C2=O)NC(=O)/C(C)=C\C=C\[C@H](C)[C@H](O)[C@@H](C)[C@@H](O)[C@@H](C)[C@H](OC(C)=O)[C@@H]1C [RIFAMPIN],0.05
